Assay results from ChEMBL document CHEMBL5058577, “EUbOPEN Chemogenomics Library 2 (Multiplex)” (2022).

Tested on: U2OS
Test: Multiplex assay against U2OS
Format: toxicity, cell-based
Conditions: human
How it was run: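 Per cents of healthy-nucleus cells form the tubulin, mitochondrial-mass and membrane-permeability phenotype values. Live cells were stained at seeding with Hoechst33342, BioTracker Green Microtubule Cytoskeleton Dye, MitoTracker Red and Annexin V Alexa Fluor 680. After compound addition they were imaged on a CQ1 microscope at 37°C and 5% CO2, and CellPathfinder machine-learning gating split them into Hoechst high-intensity objects or normal cells, normal cells into healthy, pyknosed or fragmented nuclei, and pyknosed cells into mitotic or apoptotic.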

[1] = 12 h, 1 µM, compound concentration 1 uM, replicate 1
[2] = 12 h, 1 µM, compound concentration 1 uM, replicate 2
[3] = 12 h, 10 µM, compound concentration 10 uM, replicate 1
[4] = 12 h, 10 µM, compound concentration 10 uM, replicate 2
[5] = 24 h, 1 µM, compound concentration 1 uM, replicate 1
[6] = 24 h, 1 µM, compound concentration 1 uM, replicate 2
[7] = 24 h, 10 µM, compound concentration 10 uM, replicate 1
[8] = 24 h, 10 µM, compound concentration 10 uM, replicate 2
[9] = 48 h, 1 µM, compound concentration 1 uM, replicate 1
[10] = 48 h, 1 µM, compound concentration 1 uM, replicate 2
[11] = 48 h, 10 µM, compound concentration 10 uM, replicate 1
[12] = 48 h, 10 µM, compound concentration 10 uM, replicate 2

Question: For C[C@H]1[C@H]2CC[C@H]3[C@@H]4CC=C5C[C@@H](N(C)C)CC[C@]5(C)[C@H]4CC[C@]23CN1C [CONESSINE], which “Population Apoptotic (%)” value [1] is on record?
Answer: 80%

Question: And the “Population Fragmented Nuclei (%)” value [1]?
Answer: 23%

Question: What about the “Population Healthy Nuclei (%)” value [1] of the same compound?
Answer: 70%

Question: And the “Population Hoechst High Intensity Objects (%)” value [1]?
Answer: 2%

Question: And the “Population Membrane Permeable-Phenotype (%)” value [1]?
Answer: 5%

Question: And the “Population Mitochondria Different-Phenotype (%)” value [1]?
Answer: 1%

Question: And the “Population Mitotic Cells (%)” value [1]?
Answer: 20%

Question: And the “Population Normal (%)” value [1]?
Answer: 97%

Question: What about the “Population Pyknosed Nuclei (%)” value [1] of the same compound?
Answer: 6%

Question: And the “Population Tubulin-Different-Phenotype (%)” value [1]?
Answer: 2%

Question: And the “Total Cell Count” value [1]?
Answer: 248

Question: And the “Population Apoptotic (%)” value [2]?
Answer: 58%

Question: What about the “Population Fragmented Nuclei (%)” value [2] of the same compound?
Answer: 16%

Question: And the “Population Healthy Nuclei (%)” value [2]?
Answer: 73%

Question: What about the “Population Hoechst High Intensity Objects (%)” value [2] of the same compound?
Answer: 1%

Question: What about the “Population Mitochondria Different-Phenotype (%)” value [2] of the same compound?
Answer: 2%

Question: And the “Population Mitotic Cells (%)” value [2]?
Answer: 41%

Question: And the “Population Normal (%)” value [2]?
Answer: 98%

Question: And the “Population Pyknosed Nuclei (%)” value [2]?
Answer: 9%

Question: And the “Population Tubulin-Different-Phenotype (%)” value [2]?
Answer: 3%

Question: And the “Total Cell Count” value [2]?
Answer: 124

Question: And the “Population Apoptotic (%)” value [3]?
Answer: 55%

Question: And the “Population Fragmented Nuclei (%)” value [3]?
Answer: 19%

Question: And the “Population Healthy Nuclei (%)” value [3]?
Answer: 71%

Question: What about the “Population Hoechst High Intensity Objects (%)” value [3] of the same compound?
Answer: 2%

Question: What about the “Population Membrane Permeable-Phenotype (%)” value [3] of the same compound?
Answer: 5%

Question: What about the “Population Mitochondria Different-Phenotype (%)” value [3] of the same compound?
Answer: 0%

Question: And the “Population Mitotic Cells (%)” value [3]?
Answer: 45%

Question: And the “Population Normal (%)” value [3]?
Answer: 97%

Question: What about the “Population Pyknosed Nuclei (%)” value [3] of the same compound?
Answer: 8%

Question: And the “Population Tubulin-Different-Phenotype (%)” value [3]?
Answer: 1%

Question: And the “Total Cell Count” value [3]?
Answer: 237

Question: And the “Population Apoptotic (%)” value [4]?
Answer: 100%

Question: And the “Population Fragmented Nuclei (%)” value [4]?
Answer: 17%

Question: What about the “Population Healthy Nuclei (%)” value [4] of the same compound?
Answer: 68%

Question: And the “Population Hoechst High Intensity Objects (%)” value [4]?
Answer: 0%

Question: And the “Population Membrane Permeable-Phenotype (%)” value [4]?
Answer: 8%

Question: What about the “Population Mitochondria Different-Phenotype (%)” value [4] of the same compound?
Answer: 5%

Question: What about the “Population Mitotic Cells (%)” value [4] of the same compound?
Answer: 0%

Question: What about the “Population Normal (%)” value [4] of the same compound?
Answer: 99%

Question: What about the “Population Pyknosed Nuclei (%)” value [4] of the same compound?
Answer: 13%

Question: And the “Population Tubulin-Different-Phenotype (%)” value [4]?
Answer: 6%

Question: And the “Total Cell Count” value [4]?
Answer: 107

Question: And the “Population Apoptotic (%)” value [5]?
Answer: 90%

Question: What about the “Population Fragmented Nuclei (%)” value [5] of the same compound?
Answer: 18%

Question: And the “Population Healthy Nuclei (%)” value [5]?
Answer: 74%

Question: What about the “Population Hoechst High Intensity Objects (%)” value [5] of the same compound?
Answer: 2%

Question: And the “Population Membrane Permeable-Phenotype (%)” value [5]?
Answer: 6%

Question: What about the “Population Mitochondria Different-Phenotype (%)” value [5] of the same compound?
Answer: 1%

Question: What about the “Population Mitotic Cells (%)” value [5] of the same compound?
Answer: 9%

Question: And the “Population Normal (%)” value [5]?
Answer: 97%

Question: And the “Population Pyknosed Nuclei (%)” value [5]?
Answer: 7%

Question: What about the “Population Tubulin-Different-Phenotype (%)” value [5] of the same compound?
Answer: 3%

Question: What about the “Total Cell Count” value [5] of the same compound?
Answer: 307

Question: And the “Population Apoptotic (%)” value [6]?
Answer: 100%

Question: What about the “Population Fragmented Nuclei (%)” value [6] of the same compound?
Answer: 11%

Question: What about the “Population Healthy Nuclei (%)” value [6] of the same compound?
Answer: 81%

Question: And the “Population Hoechst High Intensity Objects (%)” value [6]?
Answer: 1%

Question: And the “Population Membrane Permeable-Phenotype (%)” value [6]?
Answer: 8%

Question: What about the “Population Mitochondria Different-Phenotype (%)” value [6] of the same compound?
Answer: 5%

Question: And the “Population Mitotic Cells (%)” value [6]?
Answer: 0%

Question: What about the “Population Normal (%)” value [6] of the same compound?
Answer: 98%

Question: And the “Population Tubulin-Different-Phenotype (%)” value [6]?
Answer: 7%

Question: What about the “Total Cell Count” value [6] of the same compound?
Answer: 153

Question: What about the “Population Apoptotic (%)” value [7] of the same compound?
Answer: 65%

Question: And the “Population Fragmented Nuclei (%)” value [7]?
Answer: 20%

Question: And the “Population Healthy Nuclei (%)” value [7]?
Answer: 71%

Question: What about the “Population Hoechst High Intensity Objects (%)” value [7] of the same compound?
Answer: 2%

Question: What about the “Population Membrane Permeable-Phenotype (%)” value [7] of the same compound?
Answer: 2%

Question: What about the “Population Mitochondria Different-Phenotype (%)” value [7] of the same compound?
Answer: 0%

Question: What about the “Population Mitotic Cells (%)” value [7] of the same compound?
Answer: 35%

Question: And the “Population Normal (%)” value [7]?
Answer: 97%

Question: And the “Population Pyknosed Nuclei (%)” value [7]?
Answer: 7%

Question: And the “Population Tubulin-Different-Phenotype (%)” value [7]?
Answer: 1%

Question: What about the “Total Cell Count” value [7] of the same compound?
Answer: 265

Question: What about the “Population Apoptotic (%)” value [8] of the same compound?
Answer: 100%

Question: And the “Population Fragmented Nuclei (%)” value [8]?
Answer: 19%

Question: What about the “Population Hoechst High Intensity Objects (%)” value [8] of the same compound?
Answer: 4%

Question: What about the “Population Membrane Permeable-Phenotype (%)” value [8] of the same compound?
Answer: 10%

Question: What about the “Population Mitochondria Different-Phenotype (%)” value [8] of the same compound?
Answer: 4%

Question: What about the “Population Mitotic Cells (%)” value [8] of the same compound?
Answer: 0%

Question: And the “Population Normal (%)” value [8]?
Answer: 95%

Question: What about the “Population Pyknosed Nuclei (%)” value [8] of the same compound?
Answer: 8%

Question: And the “Population Tubulin-Different-Phenotype (%)” value [8]?
Answer: 9%

Question: What about the “Total Cell Count” value [8] of the same compound?
Answer: 134

Question: What about the “Population Apoptotic (%)” value [9] of the same compound?
Answer: 83%

Question: And the “Population Fragmented Nuclei (%)” value [9]?
Answer: 16%

Question: What about the “Population Healthy Nuclei (%)” value [9] of the same compound?
Answer: 79%

Question: And the “Population Hoechst High Intensity Objects (%)” value [9]?
Answer: 2%

Question: And the “Population Membrane Permeable-Phenotype (%)” value [9]?
Answer: 4%

Question: What about the “Population Mitochondria Different-Phenotype (%)” value [9] of the same compound?
Answer: 2%

Question: And the “Population Mitotic Cells (%)” value [9]?
Answer: 16%

Question: What about the “Population Normal (%)” value [9] of the same compound?
Answer: 97%

Question: What about the “Population Pyknosed Nuclei (%)” value [9] of the same compound?
Answer: 4%

Question: What about the “Population Tubulin-Different-Phenotype (%)” value [9] of the same compound?
Answer: 1%

Question: What about the “Total Cell Count” value [9] of the same compound?
Answer: 430

Question: And the “Population Apoptotic (%)” value [10]?
Answer: 86%

Question: What about the “Population Healthy Nuclei (%)” value [10] of the same compound?
Answer: 73%

Question: And the “Population Mitochondria Different-Phenotype (%)” value [10]?
Answer: 0%

Question: And the “Population Mitotic Cells (%)” value [10]?
Answer: 13%

Question: And the “Population Pyknosed Nuclei (%)” value [10]?
Answer: 9%

Question: And the “Population Tubulin-Different-Phenotype (%)” value [10]?
Answer: 2%

Question: What about the “Total Cell Count” value [10] of the same compound?
Answer: 227

Question: And the “Population Apoptotic (%)” value [11]?
Answer: 89%

Question: What about the “Population Fragmented Nuclei (%)” value [11] of the same compound?
Answer: 19%

Question: What about the “Population Healthy Nuclei (%)” value [11] of the same compound?
Answer: 73%

Question: What about the “Population Hoechst High Intensity Objects (%)” value [11] of the same compound?
Answer: 1%

Question: And the “Population Membrane Permeable-Phenotype (%)” value [11]?
Answer: 4%

Question: And the “Population Mitochondria Different-Phenotype (%)” value [11]?
Answer: 2%

Question: And the “Population Mitotic Cells (%)” value [11]?
Answer: 10%

Question: And the “Population Normal (%)” value [11]?
Answer: 98%

Question: What about the “Population Pyknosed Nuclei (%)” value [11] of the same compound?
Answer: 7%

Question: And the “Population Tubulin-Different-Phenotype (%)” value [11]?
Answer: 3%

Question: And the “Total Cell Count” value [11]?
Answer: 370

Question: What about the “Population Apoptotic (%)” value [12] of the same compound?
Answer: 85%

Question: What about the “Population Fragmented Nuclei (%)” value [12] of the same compound?
Answer: 15%

Question: And the “Population Healthy Nuclei (%)” value [12]?
Answer: 72%

Question: What about the “Population Hoechst High Intensity Objects (%)” value [12] of the same compound?
Answer: 6%

Question: And the “Population Membrane Permeable-Phenotype (%)” value [12]?
Answer: 9%

Question: What about the “Population Mitochondria Different-Phenotype (%)” value [12] of the same compound?
Answer: 5%

Question: What about the “Population Mitotic Cells (%)” value [12] of the same compound?
Answer: 15%

Question: And the “Population Normal (%)” value [12]?
Answer: 93%

Question: What about the “Population Pyknosed Nuclei (%)” value [12] of the same compound?
Answer: 12%

Question: And the “Population Tubulin-Different-Phenotype (%)” value [12]?
Answer: 6%

Question: And the “Total Cell Count” value [12]?
Answer: 175
